Activity calls are given as the source filed them. The rule behind the calls is not given here. Positions of bridges follow the written chain, without caps; N, C: chain ends. Non-standard residues stand in square brackets, D forms with d. Residues, ends and D or L forms follow the SMILES beside them. ξ: configuration not given here. *: point of attachment. S5 = C=CCCC[C@](C)(N)C(=O)O; Acryloyl = C=CC(=O)*; Propionyl = CCC(=O)*; ξDap = NCC(N)C(=O)O
What was measured:
Bcl-2-related protein A1 [1] = biological target: T1, Bcl-2-related protein A1 (Homo sapiens, UniProt Q16548); assay: Covalent binding affinity to human Bcl2A1 by FBid based FP assay
T1 sequence (Q16548 whole entry): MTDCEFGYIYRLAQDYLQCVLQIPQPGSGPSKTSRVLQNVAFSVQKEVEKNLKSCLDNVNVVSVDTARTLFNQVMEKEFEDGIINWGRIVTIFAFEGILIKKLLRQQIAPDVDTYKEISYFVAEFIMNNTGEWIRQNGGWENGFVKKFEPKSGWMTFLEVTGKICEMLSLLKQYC

[2] = biological target: T2, Bcl-2-like protein 2 (Homo sapiens) (UniProt Q92843); assay: Binding affinity to human Bcl-w incubated for 2 hrs by FBid based competitive FP assay
T2 sequence (whole entry): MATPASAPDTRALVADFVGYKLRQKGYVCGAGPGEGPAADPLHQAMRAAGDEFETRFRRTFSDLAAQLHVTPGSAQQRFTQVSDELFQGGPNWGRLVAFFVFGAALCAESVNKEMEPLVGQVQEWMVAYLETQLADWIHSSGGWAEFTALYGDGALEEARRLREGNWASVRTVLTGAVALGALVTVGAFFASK

[3] = biological target: Bcl-2-like protein 1 (Homo sapiens) (UniProt Q07817); assay: Binding affinity to human Bcl-xL incubated for 2 hrs by FBid based competitive FP assay
[4] = biological target: T3, Bcl-2-related protein A1 (Homo sapiens) (UniProt Q16548); assay: Covalent binding affinity to human Bcl2A1 incubated for 2 hrs by SDS-PAGE electrophoresis
T3 sequence (whole entry): T1 sequence (Q16548 whole entry)

[5] = biological target: Apoptosis regulator Bcl-2 (Homo sapiens) (UniProt P10415); assay: Binding affinity to human Bcl2 incubated for 2 hrs by FBid based competitive FP assay
[6] = biological target: T4, Induced myeloid leukemia cell differentiation protein Mcl-1 (Homo sapiens, UniProt Q07820); assay: Binding affinity to human Mcl1 incubated for 2 hrs by FBid based competitive FP assay
Bcl-2-related protein A1 [7] = biological target: T1, Bcl-2-related protein A1; assay: (§1) Binding affinity to human Bcl2A1 incubated for 2 hrs by FBid based competitive FP assay
[8] = biological target: T3, Bcl-2-related protein A1 (Homo sapiens); assay: Covalent binding affinity to Bcl2A1 in human U937 cells at 0.1 to 50 uM incubated for 24 hrs by Western blot analysis; conditions: U-937, dose 0.1-50 µM
[9] = biological target: T3, Bcl-2-related protein A1 (Homo sapiens); assay: Covalent binding affinity to human Bcl2A1 assessed as Kinact/Ki ratio by FBid based FP assay
[10] = biological target: T3, Bcl-2-related protein A1 (Homo sapiens); assay: Covalent binding affinity to human Bcl2A1 assessed as inactivation constant by FBid based FP assay
[11] = biological target: T3, Bcl-2-related protein A1 (Homo sapiens); assay: Covalent binding affinity to human Bcl2A1 incubated for 2 hrs by in presence of trypsin by MS/MS analysis
Summary of the method: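 A1 at 1 μM incubated with peptide at 10 μM, 2 h, in pH 7.2 buffer. Intact conjugate mass checked by MS. The conjugate gel band was trypsin-digested and the Cys55-bearing A1 fragment with bound peptide identified by mass spectrometry.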

[12] = biological target: T4, Induced myeloid leukemia cell differentiation protein Mcl-1; assay: Binding affinity to human Mcl1 by FBid based FP assay
[13] = biological target: T3, Bcl-2-related protein A1 (Homo sapiens); assay: as §1
SK-MEL-28 [14] = assay: Toxicity in human SK-MEL-28 cells at 50 uM incubated for 30 mins by LDH release assay; format: cell-based; conditions: sk-mel-28, 0.5 h
SK-MEL-28 [15] = assay: Cytotoxicity in human SK-MEL-28 cells assessed as reduction in cell viability incubated for 48 hrs by MTT assay; format: functional, cell-based
Summary of the method: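 SK-MEL-28 cells grown in DMEM with 10% FBS and penicillin/streptomycin. Peptide applied over a concentration series for 48 h. Viability read by MTT, and IC50 taken from the dose–response.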

SK-MEL-28 [16] = assay: Synergistic cytotoxicity in human SK-MEL-28 cells assessed as reduction in cell viability at 1.25 to 30 uM incubated for 48 hrs in presence of etoposide by MTT assay; format: functional, cell-based; conditions: dose 1.25-30 µM
[17] = biological target: Induced myeloid leukemia cell differentiation protein Mcl-1/Bcl-2-like protein 11 (Homo sapiens) (UniProt Q07820+O43521); assay: Inhibition of Mcl1-Bim interaction in human SK-MEL-28 cells at 30 uM incubated for 24 hrs by immunoprecipitation assay; format: cell-based
[18] = biological target: Bcl-2-like protein 11/Bcl-2-related protein A1 (Homo sapiens) (UniProt O43521+Q16548); assay: Inhibition of Bcl2A1-Bim interaction in human SK-MEL-28 cells at 30 uM incubated for 24 hrs by immunoprecipitation assay; format: cell-based
Bcl-2-like protein 11/Bcl-2-related protein A1 (Homo sapiens), sequence (O43521 whole entry, looked up, one chain of several): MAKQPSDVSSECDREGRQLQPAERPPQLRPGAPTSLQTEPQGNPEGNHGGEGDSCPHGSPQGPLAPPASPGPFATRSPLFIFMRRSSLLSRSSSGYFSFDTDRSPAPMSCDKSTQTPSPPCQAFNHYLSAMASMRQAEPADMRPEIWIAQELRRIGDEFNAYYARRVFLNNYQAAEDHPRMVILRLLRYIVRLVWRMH

Bcl-2-like protein 1 (Homo sapiens), sequence (Q07817 whole entry): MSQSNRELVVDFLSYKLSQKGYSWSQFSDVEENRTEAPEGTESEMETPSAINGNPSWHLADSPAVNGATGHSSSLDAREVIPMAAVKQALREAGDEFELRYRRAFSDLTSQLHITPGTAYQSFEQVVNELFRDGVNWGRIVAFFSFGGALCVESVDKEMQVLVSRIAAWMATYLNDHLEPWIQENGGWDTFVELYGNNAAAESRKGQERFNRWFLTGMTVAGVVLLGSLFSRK
T4 sequence (Q07820 whole entry): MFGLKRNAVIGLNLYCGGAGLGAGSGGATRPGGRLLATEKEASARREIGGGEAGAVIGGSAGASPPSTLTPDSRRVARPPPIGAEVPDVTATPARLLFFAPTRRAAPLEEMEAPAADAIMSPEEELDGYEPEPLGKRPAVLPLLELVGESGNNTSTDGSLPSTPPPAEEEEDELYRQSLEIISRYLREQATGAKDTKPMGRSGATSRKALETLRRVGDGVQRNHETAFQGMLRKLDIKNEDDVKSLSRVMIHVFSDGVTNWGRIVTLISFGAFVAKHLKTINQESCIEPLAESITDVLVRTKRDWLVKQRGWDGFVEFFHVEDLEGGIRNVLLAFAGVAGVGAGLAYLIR
Apoptosis regulator Bcl-2 (Homo sapiens), sequence (P10415 whole entry): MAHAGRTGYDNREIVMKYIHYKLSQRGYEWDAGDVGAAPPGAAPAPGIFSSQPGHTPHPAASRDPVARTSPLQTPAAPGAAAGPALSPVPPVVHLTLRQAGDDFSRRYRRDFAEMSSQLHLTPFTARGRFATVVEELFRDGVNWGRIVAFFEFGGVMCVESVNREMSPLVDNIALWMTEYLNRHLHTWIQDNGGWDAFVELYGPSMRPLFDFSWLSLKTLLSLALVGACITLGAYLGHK
Induced myeloid leukemia cell differentiation protein Mcl-1/Bcl-2-like protein 11 (Homo sapiens), sequence (O43521 whole entry, looked up): as the sequence (O43521 whole entry, looked up, one chain of several) above
Induced myeloid leukemia cell differentiation protein Mcl-1/Bcl-2-like protein 11 (Homo sapiens), sequence (Q07820 whole entry, looked up): as the sequence (Q07820 whole entry) above

| SMILES | Ki (Bcl-2-related protein A1 [1]) | Activity [2] | Activity [3] | Activity [4] | Activity [5] | IC50 [6] | IC50 (Bcl-2-related protein A1 [7]) | Activity [8] | Ratio [9] | Kinact [10] | also measured |
| --- | --- | --- | --- | --- | --- | --- | --- | --- | --- | --- | --- |
| C=CC(=O)NCC1NC(=O)[C@@](C)(NC(C)=O)CCC/C=C/CCC[C@@](C)(C(=O)N[C@@H](CCC(=O)O)C(=O)N[C@@H](CC(C)C)C(=O)N[C@@H](CCCNC(=N)N)C(=O)N[C@H]2CCCCNC(=O)C[C@@H](C(=O)N[C@@H](Cc3ccccc3)C(N)=O)NC(=O)[C@H](CC(=O)O)NC(=O)CNC(=O)[C@H]([C@@H](C)CC)NC2=O)NC(=O)[C@H](C)NC(=O)[C@H]([C@@H](C)CC)NC1=O (some centres undefined) (Ac-[S5][ξDap](Acryloyl)IA[S5]ELRKIGDDF-NH2; staple (E) 1-5; lactam 9-13) | 10 nM | inactive | inactive | Active | inactive | 29.2 nM | 6.6 nM | Active | 399 mM⁻¹ s⁻¹ | 0.00367 s⁻¹ | Activity [11]: Active |
| C=CC(=O)NCC1NC(=O)[C@@](C)(NC(C)=O)CCC/C=C/CCC[C@@](C)(C(=O)N[C@@H](CCC(=O)O)C(=O)N[C@@H](CC(C)C)C(=O)N[C@@H](CCCNC(=N)N)C(=O)N[C@@]2(C)CCC/C=C/CCC[C@@](C)(C(=O)N[C@@H](Cc3ccccc3)C(N)=O)NC(=O)[C@H](CC(=O)O)NC(=O)CNC(=O)[C@H]([C@@H](C)CC)NC2=O)NC(=O)[C@H](C)NC(=O)[C@H]([C@@H](C)CC)NC1=O (some centres undefined) (Ac-[S5][ξDap](Acryloyl)IA[S5]ELR[S5]IGD[S5]F-NH2; staple (E) 1-5, 9-13) | 133 nM | inactive | inactive | – | inactive | 51.6 nM | 13.4 nM | Active | 16.2 mM⁻¹ s⁻¹ | 0.00224 s⁻¹ | – |
| C=CC(=O)NCC1NC(=O)[C@@](C)(NC(C)=O)CCC/C=C/CCC[C@@](C)(C(=O)N[C@@H](CC(C)C)C(=O)N[C@@H](CC(C)C)C(=O)N[C@@H](CCCNC(=N)N)C(=O)N[C@H]2CCCCNC(=O)C[C@@H](C(=O)N[C@@H](Cc3ccccc3)C(N)=O)NC(=O)[C@H](CC(=O)O)NC(=O)CNC(=O)[C@H]([C@@H](C)CC)NC2=O)NC(=O)[C@H](C)NC(=O)[C@H]([C@@H](C)CC)NC1=O (some centres undefined) (Ac-[S5][ξDap](Acryloyl)IA[S5]LLRKIGDDF-NH2; staple (E) 1-5; lactam 9-13) | – | – | – | – | – | – | – | – | – | – | Activity [10]: Active |
| CCC(=O)NCC1NC(=O)[C@@](C)(NC(C)=O)CCC/C=C/CCC[C@@](C)(C(=O)N[C@@H](CCC(=O)O)C(=O)N[C@@H](CC(C)C)C(=O)N[C@@H](CCCNC(=N)N)C(=O)N[C@H]2CCCCNC(=O)C[C@@H](C(=O)N[C@@H](Cc3ccccc3)C(N)=O)NC(=O)[C@H](CC(=O)O)NC(=O)CNC(=O)[C@H]([C@@H](C)CC)NC2=O)NC(=O)[C@H](C)NC(=O)[C@H]([C@@H](C)CC)NC1=O (some centres undefined) (Ac-[S5][ξDap](Propionyl)IA[S5]ELRKIGDDF-NH2; staple (E) 1-5; lactam 9-13) | – | – | – | inactive | – | – | – | inactive | – | – | Activity [12]: Active |
| CCC(=O)NCC1NC(=O)[C@@](C)(NC(C)=O)CCC/C=C/CCC[C@@](C)(C(=O)N[C@@H](CC(C)C)C(=O)N[C@@H](CC(C)C)C(=O)N[C@@H](CCCNC(=N)N)C(=O)N[C@H]2CCCCNC(=O)C[C@@H](C(=O)N[C@@H](Cc3ccccc3)C(N)=O)NC(=O)[C@H](CC(=O)O)NC(=O)CNC(=O)[C@H]([C@@H](C)CC)NC2=O)NC(=O)[C@H](C)NC(=O)[C@H]([C@@H](C)CC)NC1=O (some centres undefined) (Ac-[S5][ξDap](Propionyl)IA[S5]LLRKIGDDF-NH2; staple (E) 1-5; lactam 9-13) | – | inactive | inactive | – | – | – | – | – | – | – | Activity [6]: Active; Activity [13]: Active; Activity (SK-MEL-28 [14]): Non-Toxic; Activity (SK-MEL-28 [15]): Dose-dependent effect; IC50 (SK-MEL-28 [15]; SK-MEL-28, 48 h): 8800 nM; Activity (SK-MEL-28 [16]): Active; inhibition [17]: Active; inhibition [18]: Active |

From ChEMBL document CHEMBL4715819, “Bicyclic Helical Peptides as Dual Inhibitors Selective for Bcl2A1 and Mcl-1 Proteins” (J Med Chem, 2018)
